For one series, the system named is A549. As to the kind of experiment: Antiproliferative activity against human A549 cells after 48 hrs by MTT assay. The note with it: A549, 48 h. Format: functional, cell-based.
The subject of the next series is DU-145. As to the kind of experiment: Antiproliferative activity against human DU145 cells after 48 hrs by MTT assay. It is filed as functional, cell-based. The note with it: DU-145, 48 h. A general note: Formazan colour is commonly taken as a measure of viable cells.
Another series has as its system HeLa. Put plainly: Antiproliferative activity against human HeLa cells after 48 hrs by MTT assay. It is filed as functional, cell-based.
In a further series the test system is MCF7. Put plainly: Antiproliferative activity against human MCF7 cells after 48 hrs by MTT assay. It is filed as functional, cell-based. The note with it: MCF7, 48 h.
The next series relates to NIH3T3. Put plainly: Antiproliferative activity against mouse NIH/3T3 cells after 48 hrs by MTT assay. Format: functional, cell-based. The note with it: NIH3T3, 48 h.
For a further series, the system named is Calf thymus DNA. Put plainly: Binding affinity to calf thymus double stranded DNA at 5 uM by ostwald viscometer. It is filed as nucleic-acid assay. As to conditions: Bos taurus.
The target in series [1] is T1, Topoisomerase I (Bos taurus) (UniProt Q2HPH0).
T1 sequence (whole entry): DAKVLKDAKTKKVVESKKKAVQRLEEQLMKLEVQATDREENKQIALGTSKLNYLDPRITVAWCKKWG
As to the kind of experiment: Inhibition of calf thymus DNA topoisomerase 1 at 20 uM using pBR322 DNA as substrate after 30 mins by agarose gel electrophoresis method.

Series [2] relates to DNA. As to the kind of experiment: Induction of Escherichia coli pBR322 DNA cleavage at 20 uM incubated in dark condition by agarose gel electrophoresis. Format: nucleic-acid assay. Summed up:
(§1)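 pBR322 plasmid DNA was incubated with 20 µM ligand, either in the dark or under UV-light irradiation for 1 h. Products were separated by gel electrophoresis. Irradiated DNA solution alone served as the control.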

The subject of series [3] is DNA. Put plainly: Induction of Escherichia coli pBR322 DNA cleavage at 20 uM incubated in presence of UV-light for 1 hr by agarose gel electrophoresis. It is filed as nucleic-acid assay. Summed up: as §1

The structures appear in SMILES notation. Active and inactive are the calls of the source. The rule behind the calls is not given here.

For orientation: IC50 means the concentration that inhibits the measured activity by half. Higher therefore signals weaker potency. For the compound `COc1cc(-c2nc(C(c3c[nH]c4ccc(F)cc34)c3c[nH]c4ccc(F)cc34)cc3c2[nH]c2ccccc23)cc(OC)c1OC`, the 50% inhibitory concentration (IC50) in the series with A549 was 16.9 µM; in the series on DU-145 it was 10.1 µM; with HeLa it was 12.2 µM; in the series with MCF7, 13.6 µM; in the series with NIH3T3, 118 µM.
Regarding `COc1ccc(-c2nc(C(c3c[nH]c4ccc(Br)cc34)c3c[nH]c4ccc(Br)cc34)cc3c2[nH]c2ccccc23)cc1`, the concentration for half-maximal inhibition (IC50) with A549 amounted to 9.24 µM; with DU-145, 2.63 µM; in the series with HeLa, 15 µM; in the series on MCF7 it was 18.6 µM; with NIH3T3, 86.3 µM.
On to `COc1ccc(-c2nc(C(c3c[nH]c4ccc(F)cc34)c3c[nH]c4ccc(F)cc34)cc3c2[nH]c2ccccc23)cc1`, for which the IC50 in the series with A549 was 27.6 µM; in the series with DU-145, 8.33 µM; in the series with HeLa, 35.5 µM; with MCF7 it was 30.6 µM; with NIH3T3, 94.4 µM.
Consider `COc1cccc2c1C(=O)c1c(O)c3c(c(O)c1C2=O)C[C@@](O)(C(=O)CO)C[C@@H]3O[C@H]1C[C@H](N)[C@H](O)[C@H](C)O1` [DOXORUBICIN], for which the IC50 in the series on DU-145 is 2.13 µM; in the series on HeLa, 1.73 µM; with MCF7, 2.18 µM.
Take `CC[n+]1c(-c2ccccc2)c2cc(N)ccc2c2ccc(N)cc21`: the outcome with Calf thymus DNA was Active.
On to `COc1cc(-c2nc(C(c3c[nH]c4ccccc34)c3c[nH]c4ccc(C#N)cc34)cc3c2[nH]c2ccccc23)cc(OC)c1OC` (stereo not drawn), for which the half-maximal inhibitory concentration (IC50) in the series with A549 was determined as 19.3 µM; in the series with DU-145, 19 µM; in the series with HeLa, 9.86 µM; in the series on MCF7, 11.8 µM; with NIH3T3 it was 57.2 µM.
On to `Cc1ccc(-c2nc(C(c3c[nH]c4ccc(F)cc34)c3c[nH]c4ccc(F)cc34)cc3c2[nH]c2ccccc23)cc1`, for which the IC50 came out at 14.2 µM in the series on A549; 5.81 µM in the series on DU-145; 12.4 µM in the series with HeLa; 14.2 µM with MCF7; 66.2 µM in the series on NIH3T3.
For `Fc1ccc(-c2nc(C(c3c[nH]c4ccc(Br)cc34)c3c[nH]c4ccc(Br)cc34)cc3c2[nH]c2ccccc23)cc1`, the IC50 in the series with A549 was 8.3 µM; in the series on DU-145, 7.74 µM; in the series with HeLa, 9.5 µM; in the series on MCF7, 18.3 µM; with NIH3T3, 90.1 µM.
The corresponding values for `Cc1ccc(-c2nc(C(c3c[nH]c4ccc([N+](=O)[O-])cc34)c3c[nH]c4ccc([N+](=O)[O-])cc34)cc3c2[nH]c2ccccc23)cc1` are 6.92 µM, 6 µM, 10.9 µM, 16.9 µM and 145 µM.
In the case of `Cc1ccc(-c2nc(C(c3c(C)[nH]c4ccc([N+](=O)[O-])cc34)c3c(C)[nH]c4ccc([N+](=O)[O-])cc34)cc3c2[nH]c2ccccc23)cc1`, the 50% inhibitory concentration (IC50) in the series on A549 is 21.1 µM; in the series on DU-145, 15 µM; with HeLa it was 28.1 µM; in the series with MCF7 it was 22.8 µM; in the series on NIH3T3 it was 52.1 µM.
The corresponding values for `COc1ccc2[nH]cc(C(c3cc4c([nH]c5ccccc54)c(-c4ccc(C)cc4)n3)c3c[nH]c4ccc(OC)cc34)c2c1` are 30.1 µM, 23.1 µM, 33.8 µM, 27.4 µM and 59.3 µM.
As to `COc1ccc(-c2nc(C(c3c[nH]c4ccccc34)c3c[nH]c4ccc(C#N)cc34)cc3c2[nH]c2ccccc23)cc1` (stereo not drawn), the IC50 in the series with A549 is 13.7 µM; with DU-145, 14.8 µM; with HeLa, 30.9 µM; in the series on MCF7 it was 28.9 µM; with NIH3T3 it was 119 µM.
On the same counts, the results for `COc1cc(-c2nc(C(c3c[nH]c4ccc(Br)cc34)c3c[nH]c4ccc(Br)cc34)cc3c2[nH]c2ccccc23)cc(OC)c1OC` are 21.8 µM, 14.7 µM, 15.8 µM, 33.4 µM and 64.3 µM.
The corresponding values for `Cc1ccc(-c2nc(C(c3c[nH]c4ccc(C#N)cc34)c3c[nH]c4ccc(C#N)cc34)cc3c2[nH]c2ccccc23)cc1` are 11 µM, 7.32 µM, 16 µM, 17.4 µM and 60.6 µM.
For `COc1ccc2[nH]cc(C(c3cc4c([nH]c5ccccc54)c(-c4ccc(F)cc4)n3)c3c[nH]c4ccc(OC)cc34)c2c1`, the IC50 in the series on A549 was found to be 14.6 µM; in the series with DU-145, 10.6 µM; in the series with HeLa, 23.7 µM; in the series with MCF7, 34.6 µM; in the series with NIH3T3, 110 µM.
On to `N#Cc1ccc2[nH]cc(C(c3cc4c([nH]c5ccccc54)c(-c4ccc(F)cc4)n3)c3c[nH]c4ccccc34)c2c1` (stereo not drawn), for which the concentration for half-maximal inhibition (IC50) with A549 was 15.7 µM; in the series with DU-145, 2.34 µM; with HeLa, 17.1 µM; in the series with MCF7, 26.3 µM; with NIH3T3, 58.1 µM.
In the case of `COc1ccc(-c2nc(C(c3c[nH]c4ccccc34)c3c[nH]c4ccccc34)cc3c2[nH]c2ccccc23)cc1`, the half-maximal inhibitory concentration (IC50) in the series with A549 was 13.5 µM; in the series on DU-145 it was 12.8 µM; with HeLa, 26.2 µM; with MCF7 it was 38.1 µM; in the series on NIH3T3 it was 83.2 µM.
The corresponding values for `COc1cc(-c2nc(C(c3c[nH]c4ccc([N+](=O)[O-])cc34)c3c[nH]c4ccc([N+](=O)[O-])cc34)cc3c2[nH]c2ccccc23)cc(OC)c1OC` are 17.1 µM, 11.9 µM, 14.2 µM, 16.3 µM and 128 µM.
The corresponding values for `Cc1ccc(-c2nc(C(c3c[nH]c4ccccc34)c3c[nH]c4ccccc34)cc3c2[nH]c2ccccc23)cc1` are 10 µM, 13.7 µM, 14.3 µM, 18.1 µM and 101 µM.
The corresponding values for `COc1cc(-c2nc(C(c3c[nH]c4ccccc34)c3c[nH]c4ccccc34)cc3c2[nH]c2ccccc23)cc(OC)c1OC` are 22.7 µM, 12.8 µM, 21.4 µM, 34.9 µM and 92.9 µM.
Take `CCOc1ccc(-c2nc3cc(-c4nc5cc(N6CCN(C)CC6)ccc5[nH]4)ccc3[nH]2)cc1`: the outcome in the series with Calf thymus DNA was inactive.
Regarding `COc1ccc(-c2nc(C(c3c[nH]c4ccc([N+](=O)[O-])cc34)c3c[nH]c4ccc([N+](=O)[O-])cc34)cc3c2[nH]c2ccccc23)cc1`, the 50% inhibitory concentration (IC50) in the series with A549 was determined as 10.4 µM; with DU-145 it was 9.31 µM; with HeLa, 18 µM; in the series with MCF7, 50.1 µM; in the series on NIH3T3, 118 µM.
As for `COc1ccc(-c2nc(C(c3c[nH]c4ccc(OC)cc34)c3c[nH]c4ccc(OC)cc34)cc3c2[nH]c2ccccc23)cc1`, the half-maximal inhibitory concentration (IC50) was determined as 18.1 µM in the series on A549; 16.3 µM in the series with DU-145; 32.5 µM in the series on HeLa; 29.9 µM in the series with MCF7; 102 µM in the series with NIH3T3.
In the case of `Fc1ccc(-c2nc(C(c3c[nH]c4ccc(F)cc34)c3c[nH]c4ccc(F)cc34)cc3c2[nH]c2ccccc23)cc1`, the 50% inhibitory concentration (IC50) with A549 worked out at 18.5 µM; in the series on DU-145, 15.8 µM; in the series with HeLa, 18.1 µM; with MCF7, 19.8 µM; in the series on NIH3T3, 114 µM.
In the case of `COc1ccc(-c2nc(C(c3c(C)[nH]c4ccc([N+](=O)[O-])cc34)c3c(C)[nH]c4ccc([N+](=O)[O-])cc34)cc3c2[nH]c2ccccc23)cc1`, the IC50 in the series on A549 was 11.7 µM; in the series with DU-145, 16.6 µM; in the series on HeLa, 21.5 µM; with MCF7 it was 25.3 µM; in the series with NIH3T3 it was 126 µM.
For the compound `CC[C@@]1(O)C(=O)OCc2c1cc1n(c2=O)Cc2cc3ccccc3nc2-1`, the inhibition result in series [1] is “Active”.
Consider `COc1ccc2[nH]cc(C(c3cc4c([nH]c5ccccc54)c(-c4cc(OC)c(OC)c(OC)c4)n3)c3c[nH]c4ccccc34)c2c1` (stereo not drawn), for which the half-maximal inhibitory concentration (IC50) with A549 was 20.4 µM; in the series with DU-145, 19.5 µM; with HeLa it was 39.8 µM; in the series with MCF7, 44.2 µM; with NIH3T3 it was 100 µM.
The corresponding values for `Cc1[nH]c2ccc([N+](=O)[O-])cc2c1C(c1cc2c([nH]c3ccccc32)c(-c2ccc(F)cc2)n1)c1c(C)[nH]c2ccc([N+](=O)[O-])cc12` are 18.6 µM, 16.9 µM, 31.5 µM, 27.7 µM and 102 µM.
On to `COc1ccc2c(c1)[nH]c1c(C)nccc12` [HARMINE], for which the IC50 came out at 7.76 µM in the series on A549, 12 µM with DU-145, 16.2 µM in the series on HeLa and 10.8 µM in the series with MCF7.
Turning to `COc1cc(-c2nc(C(c3c(C)[nH]c4ccc([N+](=O)[O-])cc34)c3c(C)[nH]c4ccc([N+](=O)[O-])cc34)cc3c2[nH]c2ccccc23)cc(OC)c1OC`, the IC50 in the series with A549 was determined as 31.7 µM; with DU-145, 20.7 µM; in the series with HeLa it was 22.6 µM; in the series on MCF7 it was 33.1 µM; in the series on NIH3T3 it was 105 µM.
For `O=[N+]([O-])c1ccc2[nH]cc(C(c3cc4c([nH]c5ccccc54)c(-c4ccc(F)cc4)n3)c3c[nH]c4ccc([N+](=O)[O-])cc34)c2c1`, the half-maximal inhibitory concentration (IC50) in the series on A549 amounted to 6.32 µM; with DU-145, 1.92 µM; in the series on HeLa it was 12.8 µM; with MCF7 it was 14.4 µM; in the series with NIH3T3 it was 64.2 µM. In addition, in series [1], the inhibition entry is “Active”. Besides, the Activity result with DNA [2] is “Not Active”. Further, in the series on DNA [3], the outcome was inactive.

The values above are taken from ChEMBL document CHEMBL4138165, “Design, synthesis and biological evaluation of new β-carboline-bisindole compounds as DNA binding, photocleavage agents and topoisomerase I inhibitors” (Eur J Med Chem, 2018).
